Laboratory results taken from ChEMBL document CHEMBL5661979, “Pharmacological inhibition of BMK1 suppresses tumor growth through promyelocytic leukemia protein” (Cancer Cell, 2010).
The source made the active and inactive calls. No cut-off for these calls is given here.

Experiments:
[1] = molecular target: Hepatocyte growth factor receptor (Homo sapiens, UniProt P08581); test: Inhibition of MET in human HeLa cells lysate pre incubated for 15 mins followed by ATP acyl phosphate probe addition and measured after 10 mins by LC-MS/MS analysis; assay type: subcellular
Chain of Hepatocyte growth factor receptor (P08581 whole entry): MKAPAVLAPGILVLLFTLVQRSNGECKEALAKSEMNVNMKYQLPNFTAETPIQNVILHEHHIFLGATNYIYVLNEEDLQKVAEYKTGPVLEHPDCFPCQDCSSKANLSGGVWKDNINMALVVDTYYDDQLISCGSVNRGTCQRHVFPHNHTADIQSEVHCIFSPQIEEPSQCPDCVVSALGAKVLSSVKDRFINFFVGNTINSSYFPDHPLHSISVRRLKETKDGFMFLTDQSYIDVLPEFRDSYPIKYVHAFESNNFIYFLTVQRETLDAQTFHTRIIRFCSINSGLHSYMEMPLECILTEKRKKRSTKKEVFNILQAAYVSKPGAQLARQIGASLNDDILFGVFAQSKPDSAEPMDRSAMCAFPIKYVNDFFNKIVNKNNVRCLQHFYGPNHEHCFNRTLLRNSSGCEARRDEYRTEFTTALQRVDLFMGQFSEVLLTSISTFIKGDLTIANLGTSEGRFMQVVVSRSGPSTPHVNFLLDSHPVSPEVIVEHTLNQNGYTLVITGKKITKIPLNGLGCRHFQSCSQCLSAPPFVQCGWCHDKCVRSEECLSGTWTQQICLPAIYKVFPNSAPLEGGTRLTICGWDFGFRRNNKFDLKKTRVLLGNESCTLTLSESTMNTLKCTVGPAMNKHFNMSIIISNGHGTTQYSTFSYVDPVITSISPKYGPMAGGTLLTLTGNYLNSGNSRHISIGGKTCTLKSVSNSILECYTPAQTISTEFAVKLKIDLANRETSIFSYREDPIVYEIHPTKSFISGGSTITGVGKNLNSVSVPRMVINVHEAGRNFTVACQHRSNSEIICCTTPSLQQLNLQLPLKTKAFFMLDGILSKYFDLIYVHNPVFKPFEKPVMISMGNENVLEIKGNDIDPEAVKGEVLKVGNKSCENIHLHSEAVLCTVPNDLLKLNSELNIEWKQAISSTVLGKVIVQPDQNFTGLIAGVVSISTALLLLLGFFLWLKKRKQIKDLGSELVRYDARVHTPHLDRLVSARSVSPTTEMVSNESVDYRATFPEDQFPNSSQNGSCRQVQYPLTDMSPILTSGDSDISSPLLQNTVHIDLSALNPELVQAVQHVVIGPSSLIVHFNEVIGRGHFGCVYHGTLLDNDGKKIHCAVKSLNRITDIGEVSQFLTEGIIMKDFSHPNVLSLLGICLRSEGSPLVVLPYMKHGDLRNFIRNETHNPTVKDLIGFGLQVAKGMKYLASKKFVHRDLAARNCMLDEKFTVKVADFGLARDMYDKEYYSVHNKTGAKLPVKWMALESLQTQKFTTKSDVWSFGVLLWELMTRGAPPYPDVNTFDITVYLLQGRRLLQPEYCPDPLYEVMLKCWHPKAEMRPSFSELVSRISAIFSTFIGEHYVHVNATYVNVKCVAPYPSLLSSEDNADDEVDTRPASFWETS

[2] = molecular target: T1, Serine/threonine-protein kinase tousled-like 1 (Homo sapiens) (UniProt Q9UKI8); test: Inhibition of TLK1 in human HeLa cells lysate at 10 uM pre incubated for 15 mins followed by ADP acyl phosphate probe addition and measured after 10 mins by LC-MS/MS analysis relative to control; assay type: subcellular; details: time 25.0 min
T1 sequence (whole entry): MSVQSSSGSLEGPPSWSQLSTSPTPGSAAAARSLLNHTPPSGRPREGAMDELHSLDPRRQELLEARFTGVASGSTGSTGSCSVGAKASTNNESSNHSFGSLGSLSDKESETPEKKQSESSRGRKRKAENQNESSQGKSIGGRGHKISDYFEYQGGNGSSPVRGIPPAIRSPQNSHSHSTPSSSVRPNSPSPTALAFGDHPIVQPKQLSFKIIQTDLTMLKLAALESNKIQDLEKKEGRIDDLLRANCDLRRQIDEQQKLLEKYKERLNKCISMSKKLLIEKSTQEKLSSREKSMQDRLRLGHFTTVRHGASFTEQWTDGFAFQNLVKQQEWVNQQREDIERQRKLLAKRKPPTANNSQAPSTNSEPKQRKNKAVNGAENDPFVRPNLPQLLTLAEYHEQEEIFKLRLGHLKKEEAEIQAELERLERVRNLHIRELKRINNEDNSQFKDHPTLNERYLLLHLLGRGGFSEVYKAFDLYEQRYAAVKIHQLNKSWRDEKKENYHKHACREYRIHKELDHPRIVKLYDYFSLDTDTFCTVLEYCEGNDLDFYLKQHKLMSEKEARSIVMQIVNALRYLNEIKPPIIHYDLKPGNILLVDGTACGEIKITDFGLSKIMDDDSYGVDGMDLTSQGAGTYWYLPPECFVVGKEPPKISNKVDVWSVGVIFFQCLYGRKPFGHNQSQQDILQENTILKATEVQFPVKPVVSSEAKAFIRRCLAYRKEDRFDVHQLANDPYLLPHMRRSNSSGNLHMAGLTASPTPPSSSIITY

[3] = molecular target: T2, Dual specificity mitogen-activated protein kinase kinase 7 (Homo sapiens) (UniProt O14733); test: Inhibition of MAP2K7 in human HeLa cells lysate at 10 uM pre incubated for 15 mins followed by ADP acyl phosphate probe addition and measured after 10 mins by LC-MS/MS analysis relative to control; assay type: subcellular; details: time 25.0 min
T2 sequence (whole entry): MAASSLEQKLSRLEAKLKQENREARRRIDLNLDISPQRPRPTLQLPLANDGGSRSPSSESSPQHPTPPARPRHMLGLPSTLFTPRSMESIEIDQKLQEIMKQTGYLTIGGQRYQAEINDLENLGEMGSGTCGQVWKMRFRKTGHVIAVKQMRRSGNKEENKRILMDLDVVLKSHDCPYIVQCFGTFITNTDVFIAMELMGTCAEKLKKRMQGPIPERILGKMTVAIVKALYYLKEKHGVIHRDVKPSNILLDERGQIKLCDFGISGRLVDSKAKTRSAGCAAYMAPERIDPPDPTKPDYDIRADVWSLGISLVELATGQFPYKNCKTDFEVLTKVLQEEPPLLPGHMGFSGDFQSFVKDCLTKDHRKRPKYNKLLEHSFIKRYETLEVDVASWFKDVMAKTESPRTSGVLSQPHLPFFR

[4] = molecular target: RAC-alpha serine/threonine-protein kinase (Homo sapiens, UniProt P31749); test: Inhibition of AKT1 in human HeLa cells lysate pre incubated for 15 mins followed by ATP acyl phosphate probe addition and measured after 10 mins by LC-MS/MS analysis; assay type: subcellular
Chain of RAC-alpha serine/threonine-protein kinase (P31749 whole entry, the tested form may be a part): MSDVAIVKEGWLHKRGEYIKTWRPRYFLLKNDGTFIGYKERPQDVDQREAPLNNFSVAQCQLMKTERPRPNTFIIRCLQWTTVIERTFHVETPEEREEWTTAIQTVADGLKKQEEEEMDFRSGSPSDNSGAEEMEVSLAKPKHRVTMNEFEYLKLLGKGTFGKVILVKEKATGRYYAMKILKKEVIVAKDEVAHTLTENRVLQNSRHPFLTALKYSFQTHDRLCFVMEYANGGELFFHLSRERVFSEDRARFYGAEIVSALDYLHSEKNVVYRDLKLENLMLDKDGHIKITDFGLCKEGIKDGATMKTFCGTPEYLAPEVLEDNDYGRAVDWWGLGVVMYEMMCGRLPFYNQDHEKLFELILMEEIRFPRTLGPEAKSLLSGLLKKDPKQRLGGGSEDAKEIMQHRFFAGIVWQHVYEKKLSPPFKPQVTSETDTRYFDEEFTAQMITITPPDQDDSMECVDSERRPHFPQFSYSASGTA
Procedure, shortened: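 HeLa cell lysates (5 mg/mL total protein) were preincubated with inhibitor at 0, 0.8, 2, 10 or 50 μM for 15 min. ATP or ADP acylphosphate probe was then added (5 μM final) for 10 min, and reactions were stopped with urea. Up to four fragment ions per kinase probe-peptide were quantified by targeted MS. % inhibition was taken relative to untreated lysate. Run in duplicate.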

[5] = Tmax in Sprague-Dawley rat at 2 mg/kg, po measured up to 8 hrs by LC-MS/MS analysis; assay type: ADME, organism-based; details: in vivo
[6] = Inhibition of MAP3K2/MAP3K3 in human HeLa cells lysate pre incubated for 15 mins followed by ADP acyl phosphate probe addition and measured after 10 mins by LC-MS/MS analysis; assay type: subcellular
HeLa = test: Antitumor activity against human HeLa cells xenografted in NOD/SCID mouse assessed as reduction tumor growth at 50 mg/kg, ip administered for 28 days; assay type: functional, organism-based; details: time 28.0 day
Procedure, shortened: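 HeLa cells (5×10^5, in DMEM) were injected s.c. into the right flank of 6-week-old Nod/Scid mice on day 0. Dosing was 50 mg/kg i.p. twice daily, starting on day 1, 7 or 14 and continuing to day 28; controls received carrier. 6 mice per treated group. Tumors were measured every 2–3 days.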

Wee1-like protein kinase = Wee1-like protein kinase (Homo sapiens, UniProt P30291); test: Inhibition of Wee1 in human HeLa cells lysate at 2 uM pre incubated for 15 mins followed by ATP acyl phosphate probe addition and measured after 10 mins by LC-MS/MS analysis relative to control; assay type: subcellular; details: time 25.0 min
Chain of Wee1-like protein kinase (P30291 whole entry, looked up): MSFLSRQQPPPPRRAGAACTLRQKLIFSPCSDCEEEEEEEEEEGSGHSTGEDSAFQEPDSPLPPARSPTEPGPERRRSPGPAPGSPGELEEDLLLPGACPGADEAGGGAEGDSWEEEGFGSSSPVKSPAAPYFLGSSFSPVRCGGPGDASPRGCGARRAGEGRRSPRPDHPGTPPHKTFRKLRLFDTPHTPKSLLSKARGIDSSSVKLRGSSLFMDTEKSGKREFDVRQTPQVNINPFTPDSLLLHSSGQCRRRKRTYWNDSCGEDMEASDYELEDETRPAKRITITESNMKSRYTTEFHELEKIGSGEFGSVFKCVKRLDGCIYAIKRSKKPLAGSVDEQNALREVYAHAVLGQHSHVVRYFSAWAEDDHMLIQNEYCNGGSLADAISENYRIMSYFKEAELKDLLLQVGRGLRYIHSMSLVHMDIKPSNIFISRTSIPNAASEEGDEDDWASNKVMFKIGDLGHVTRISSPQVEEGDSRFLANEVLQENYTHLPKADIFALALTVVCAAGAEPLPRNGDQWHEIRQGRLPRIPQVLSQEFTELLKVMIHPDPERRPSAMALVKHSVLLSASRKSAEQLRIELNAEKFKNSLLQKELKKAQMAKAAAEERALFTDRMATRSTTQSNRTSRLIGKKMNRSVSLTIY

Aurora kinase A = Aurora kinase A (Homo sapiens, UniProt O14965); test: Inhibition of AURA in human HeLa cells lysate pre incubated for 15 mins followed by ATP acyl phosphate probe addition and measured after 10 mins by LC-MS/MS analysis; assay type: subcellular
Chain of Aurora kinase A (O14965 whole entry, the tested form may be a part): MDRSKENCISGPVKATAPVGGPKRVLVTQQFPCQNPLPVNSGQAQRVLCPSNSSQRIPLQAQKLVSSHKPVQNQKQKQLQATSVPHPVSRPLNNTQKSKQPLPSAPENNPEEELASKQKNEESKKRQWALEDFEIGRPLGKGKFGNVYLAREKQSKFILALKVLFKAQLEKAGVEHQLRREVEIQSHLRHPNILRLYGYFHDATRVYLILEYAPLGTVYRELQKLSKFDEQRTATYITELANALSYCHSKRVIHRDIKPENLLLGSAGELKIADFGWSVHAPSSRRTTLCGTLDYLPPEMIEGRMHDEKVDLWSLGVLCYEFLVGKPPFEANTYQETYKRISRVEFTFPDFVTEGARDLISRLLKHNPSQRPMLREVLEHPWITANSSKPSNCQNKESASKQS
Procedure, shortened: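 KiNativ-type profiling in HeLa lysate (5 mg/mL total protein). Lysate preincubated 15 min with inhibitor at 50, 10, 2, 0.8 or 0 μM, then ATP or ADP acylphosphate probe added (5 μM final) for 10 min. Reaction stopped with urea and analysed by targeted MS, using up to four fragment ions per kinase peptide-probe conjugate. % inhibition calculated against untreated lysate. Duplicate reactions.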

[7] = molecular target: Serine/threonine-protein kinase mTOR (Homo sapiens, UniProt P42345); test: Inhibition of FRAP in human HeLa cells lysate pre incubated for 15 mins followed by ATP acyl phosphate probe addition and measured after 10 mins by LC-MS/MS analysis; assay type: subcellular
[8] = Inhibition of MAP3K5/MAP3K6/MAP3K15 in human HeLa cells lysate at 50 uM pre incubated for 15 mins followed by ATP acyl phosphate probe addition and measured after 10 mins by LC-MS/MS analysis relative to control; details: 25 min, condition cancer

Structure (SMILES): CCOc1cc(N2CCC(O)CC2)ccc1Nc1ncc2c(n1)N(C)c1ccccc1C(=O)N2C
- IC50 [1]: > 50 µM
- inhibition [2]: 4.5%
- inhibition [3]: -9.9%
- IC50 [4]: > 50 µM
- Tmax [5]: 30 min
- IC50 [6]: > 50 µM
- Activity (HeLa): Active
- inhibition (Wee1-like protein kinase): -5.2%
- IC50 (Aurora kinase A): > 50 µM
- IC50 [7]: > 50 µM
- inhibition at 50 µM [8]: 2.5%
